E-selectin induc: E-selectin induction on HUVECs; HUVEC E-selectin immunofluorescence imaging; normalized: neutral wells 0, TNF-alpha wells 100; activation, % at 7.58 µM; hit rate 0.37% among 260,000;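 active = mean E-selectin-positive cell signal at least 10% of the positive control, reached in at least 60% of replicates, without over 20% cell loss; inconclusive = no rule given, readout overlaps actives, possibly toxicity-flagged; inactive = the rest, including those meeting only one limit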
Target sequence (P16581 whole entry, looked up): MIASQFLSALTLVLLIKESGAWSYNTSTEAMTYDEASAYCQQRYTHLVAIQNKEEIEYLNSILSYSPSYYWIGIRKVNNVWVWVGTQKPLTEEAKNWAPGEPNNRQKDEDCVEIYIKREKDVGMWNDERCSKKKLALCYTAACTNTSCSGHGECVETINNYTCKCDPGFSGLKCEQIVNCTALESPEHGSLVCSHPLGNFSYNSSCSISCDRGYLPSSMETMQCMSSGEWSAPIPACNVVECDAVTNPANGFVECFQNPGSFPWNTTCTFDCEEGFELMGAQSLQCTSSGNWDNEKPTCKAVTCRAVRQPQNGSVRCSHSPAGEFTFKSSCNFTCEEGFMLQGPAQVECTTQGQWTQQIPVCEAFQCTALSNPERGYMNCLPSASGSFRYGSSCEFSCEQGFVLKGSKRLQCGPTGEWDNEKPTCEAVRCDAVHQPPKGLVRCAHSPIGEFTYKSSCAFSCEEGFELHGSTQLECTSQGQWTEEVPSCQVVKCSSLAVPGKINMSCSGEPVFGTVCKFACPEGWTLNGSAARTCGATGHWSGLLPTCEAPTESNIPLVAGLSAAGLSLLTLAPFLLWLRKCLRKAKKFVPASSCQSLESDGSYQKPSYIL
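Read-out: % PE-positive cells | Test system: HUVEC | Doses: One compound dose added by pin transfer | Buffer or medium: EGM-2 over gelatin coat | Signal: Immunofluorescence imaging | Benchmarks: TNF-alpha, DMSO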
C2C12 statin: suppression of simvastatin myotoxicity; C2C12 myotubes + simvastatin, ATP luminescence, 48 h; scaled: DMSO 0, geranylgeraniol control 100; rescue of ATP level, % at 7.49 µM; hit rate 0.78% among 330,000; AID 602340;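 active = mean ATP rescue above about 67%, or every replicate alone reaching that limit, limit read from the data, passing the limit was not always enough; inconclusive = no clear call, values can overlap the other calls; inactive = mean under the limit and some replicate under it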;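 note: myotubes were challenged with 10 µM simvastatin during compound exposure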
rRNA inh HTS: inhibitors of bacterial rRNA selective over humanized ribosomes. GFP signal change (wild-type ribosome), % (test concentration not listed). AID 720706. E. coli WT GFP vs humanized-ribosome RFP mutants, fluorescence, 24 h; hits give low values; DMSO median 0, no signal -100. hit rate 1.6% among 350,000;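 active = significant combined selectivity score with lowered wild-type GFP, culture density cut under 30%, mutant RFP and density less affected; inactive = any of these conditions unmet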
FN deposition inh: fibronectin deposition inhibition; AH1F fibroblasts, Alexa488-fibronectin deposition fluorescence, overnight; inhibition, % at 12.6 µM; hit rate 0.086% among 350,000;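 active = mean inhibition across replicates of 30% or more, regardless of how many single replicates reach that level; inconclusive = mean under 30% yet at least half of replicates reach 30%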;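 note: positive control wells lacked labelled fibronectin entirely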
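Assay system: AH1F fibroblasts / Quantity: 10000 cells per well / Medium: DMEM plus 2% serum, read in PBS / Reagent: labelled fibronectin 24 nM / Dosing: single dose, pinned / Times: 1 h cell attachment, overnight exposure to compound and label / Signal: fluorescence, ex 485 nm, em 525 nm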
SIRT5 inh: inhibitors of human sirtuin-5 desuccinylase | Q9NXA8 | Purified SirT5, succinyl-peptide AMC, trypsin-coupled fluorescence | inhibition, % at 15 µM | hit rate 1.1% among 330,000 | AID 652115; in the data active = inhibition above about 15%; inconclusive = no clear call, values can overlap the other calls
FGF22 binding: binders of recombinant human FGF22 by thermal shift | Q9HCT0 | SYPRO orange fluorescence; percent of sucrose octasulfate shift, DMSO zero | hit rate 1.5% among 340,000 | AID 651658 | activity (Tm shift, normalised), % at 9.99 µM;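 active = mean Tm shift, scaled 0 neutral to 100 positive control, at about 1.3% or above, every replicate too, limit read from the data; inconclusive = no clear call, values can overlap the other calls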
AID977621: growth inhibition of wild-type GFP E. coli, dose response, H69 mutant RFP, cherry-pick; shares compounds with rRNA inh HTS; E. coli wild-type GFP strain growth, fluorescence, 24 h; activity change, negative = inhibition at 50 µM; 1,900 tested, under 10 active; AID 977621;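 active = Wild-type ribosome reporter drop at least double the humanized mutant ribosome reporter drop, growth loss under a set limit; inconclusive = no clear call, values can overlap the other calls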;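 note: wild-type GFP and H69 mutant RFP strains grown together 50/50 in each well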
AID977628: growth of wild-type and h24-humanized E. coli strains – h24 mutant RFP vs wild-type GFP, cherry-pick, dose response | shares compounds with rRNA inh HTS | E. coli WT GFP strain growth, fluorescence, 24 h | activity change, negative = inhibition at 50 µM | 1,900 tested, under 10 active | AID 977628;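 active = compound lowering the normal-ribosome reporter at least twice as much as the humanized-ribosome reporter, growth loss under a set limit; inconclusive = no clear call, values can overlap the other calls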;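 note: wild-type GFP and h24 humanized RFP strains co-cultured 1 to 1 per well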
The depositor's hits bear a star. Most compounds without a hit are left out; they make up all but 4% or so of the library.

For O=C(Cc1cccnc1)N1CC(=O)N2[C@H](C1)[C@@H](c1ccc(C3=CCCCC3)cc1)[C@@H]2CO the results were E-selectin induc 0, rRNA inh HTS -17*, FN deposition inh 6, SIRT5 inh -2, FGF22 binding 0 and AID977628 inconclusive.
`Cc1ccc(NS(=O)(=O)c2cccc(C(=O)NC3CC3)c2)c(C)c1` gave C2C12 statin -2, rRNA inh HTS 14, FN deposition inh -7, SIRT5 inh -1 and FGF22 binding 0.
For CO[C@H]1CN(C)C(=O)c2ccc(NC(=O)C3CCOCC3)cc2OC[C@H](C)N(Cc2cccnc2)C[C@H]1C the results were E-selectin induc 1, C2C12 statin -7, rRNA inh HTS -2, FN deposition inh -4 and FGF22 binding 0.
`Cc1cccc(NCC(=O)N/N=C/c2cccc(Br)c2)c1` gave E-selectin induc 1, rRNA inh HTS 0, FN deposition inh -10, SIRT5 inh 2 and FGF22 binding 0.
Screening Cc1ccc2sc(C)[n+](CCO)c2c1 returned C2C12 statin 15, rRNA inh HTS 17, FN deposition inh 2, SIRT5 inh -1 and FGF22 binding 0.
`CC(=O)N(C)C[C@H]1Oc2cc(C#Cc3cccc(F)c3)ccc2S(=O)(=O)N([C@@H](C)CO)C[C@H]1C` gave E-selectin induc 0, C2C12 statin 2, rRNA inh HTS -2, FN deposition inh 1, SIRT5 inh 4 and FGF22 binding 0.
`C[C@@H]1CN([C@H](C)CO)C(=O)c2cc(-c3ccncc3)cnc2O[C@H]1CN(C)C(=O)C1CCCCC1` gave E-selectin induc 0, C2C12 statin -10, rRNA inh HTS 2, FN deposition inh -7, SIRT5 inh -3 and FGF22 binding 0.
For CCCC#C/C(CCC)=C1\c2ccccc2C(=O)N1c1ccccc1 the results were E-selectin induc 0, rRNA inh HTS -16*, FN deposition inh -3, FGF22 binding 1, AID977621 -4.9 and AID977628 inconclusive.
`O=C(C[C@@H]1C=C[C@H](NC(=O)c2ccccc2)[C@H](CO)O1)NCCc1ccncc1` gave E-selectin induc 0, C2C12 statin 24, rRNA inh HTS -1, FN deposition inh 3, SIRT5 inh 0 and FGF22 binding 1.
Screening Cc1c(C(=O)OCCOc2ccccc2)[nH]c2c1C(=O)CCC2 returned C2C12 statin -2.
For CCOC(=O)c1cc(CC)sc1NC(=O)C1CC(=O)NN1Cc1ccccc1 (stereo not given) the results were rRNA inh HTS -16, FN deposition inh 3 and FGF22 binding 0.
`O=C(Nc1ccc(C(F)(F)F)cc1)C1CCN(c2cnccn2)CC1` gave C2C12 statin -35, rRNA inh HTS -31*, FN deposition inh -8, SIRT5 inh 1, FGF22 binding 0, AID977621 -3.8 and AID977628 -2.6.
O=C(c1ccccc1)C1C(c2ccccc2)C1[N+](=O)[O-] (stereo not given) was read as E-selectin induc 0, C2C12 statin inconclusive, rRNA inh HTS -7, FN deposition inh 7, SIRT5 inh -2 and FGF22 binding 0.
Fc1cccc(Cc2c(-c3ccco3)nc3c4ccccc4ccn23)c1 was read as E-selectin induc 0, C2C12 statin 4, rRNA inh HTS -21*, FN deposition inh 9, SIRT5 inh -7, FGF22 binding 0 and AID977621 -9.8.
For Fc1ccc(-c2csc(-c3ccncc3)n2)cc1 the results were E-selectin induc 4, C2C12 statin -10, rRNA inh HTS -1, FN deposition inh -6, SIRT5 inh -3 and FGF22 binding 0.
`Cc1noc(C)c1-c1ccc(C(=O)Nc2cccc(NS(C)(=O)=O)c2)c2occc12` gave E-selectin induc 0, C2C12 statin 13, rRNA inh HTS -8, FN deposition inh 7, SIRT5 inh -1 and FGF22 binding 0.
Screening Cc1ccc(S(=O)(=O)N2CCCCC2C(=O)N2CCN(c3ccccc3F)CC2)cc1 (stereo not given) returned rRNA inh HTS -20*, SIRT5 inh -3, FGF22 binding 0, AID977621 4.2 and AID977628 -12.
Screening CCOC(=O)c1c(C)[nH]c(C(=O)COC(=O)c2cnc(C)cn2)c1C returned C2C12 statin 14 and FN deposition inh 3.
For CC(C)(C)c1ccc(C(=O)c2c[nH]c(C(=O)NCCCN3CCOCC3)c2)cc1 the results were C2C12 statin 0 and FN deposition inh -4.
COCC(=O)N(C)C[C@@H]1Oc2cc(-c3ccccc3F)ccc2S(=O)(=O)N([C@H](C)CO)C[C@@H]1C was read as E-selectin induc 0, C2C12 statin -10, rRNA inh HTS 1, FN deposition inh -2, SIRT5 inh -3 and FGF22 binding 0.
COc1ccc(CN2CCN(C(=O)c3cccc4ccccc34)CC2)cc1OC was read as C2C12 statin 11, rRNA inh HTS -1, FN deposition inh -3, SIRT5 inh -1 and FGF22 binding 0.
`O=S(=O)(Nc1cccnc1)c1ccc(F)cc1` gave C2C12 statin 0, rRNA inh HTS 0, FN deposition inh -4, SIRT5 inh 0 and FGF22 binding 0.
Screening CCN(C(=O)CSc1cc(C)c2ccc(OC)cc2n1)C1CCS(=O)(=O)C1 (stereo not given) returned E-selectin induc 0, rRNA inh HTS -23*, FN deposition inh 3, SIRT5 inh -2, FGF22 binding 0, AID977621 -16 and AID977628 -14.
